Experimental data taken from ChEMBL document CHEMBL3526146, “In vitro and in vivo metabolism and pharmacokinetics of BMS-562086, a potent and orally bioavailable corticotropin-releasing factor-1 receptor antagonist” (Drug Metab Dispos, 2012).
Values belong to the compound of their own block, whether it stands above or below them.

Assays:
[1] = Drug metabolism in bile duct-cannulated Sprague-Dawley rat bile assessed as BMS-572273 metabolite level at 30 mg/kg, po after 12 hrs by LC-MS/MS analysis; format: ADME, organism-based; design: dose 30 mg/kg, route oral; conditions: in vivo
Procedure, shortened: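 Male bile-duct-cannulated Sprague-Dawley rats (n=3), fasted overnight, received 30 mg/kg by gavage in 0.5% methylcellulose. Urine and bile were collected 0-12 h and pooled by equal percentage weight across animals, then centrifuged. Supernatants were profiled by LC/MS/MS. Bile was also treated with β-glucuronidase in pH 4.8 acetate buffer, 37°C, 16 h.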

Serum [2] = test: Metabolic stability in rat serum after 3 hrs by equilibrium dialysis; format: ADME, cell-free
Procedure, shortened: (§1)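 Stability assessed in the serum samples from the equilibrium-dialysis setup: compound at final 12.8, 25.6 and 38.5 µM, dialysed against 134 mM phosphate buffer, pH 7.4, at 37°C with rotation at 20 rpm. Samples monitored for degradants over the 3-h incubation.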

[3] = Apparent permeability from apical to basolateral side in human Caco2 cells; format: ADME, cell-based; conditions: Caco-2
Procedure, shortened: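 Caco-2 cells (passage 50-60) were seeded at 60,000 cells/cm2 on polycarbonate Transwells and cultured 21-25 days. Transport buffer was HBSS with 2% DMA, pH 7.4. Compound was applied apically at 25 µM at 37°C. Only monolayers with TEER 400-500 Ω cm2 at start and end were used, with mannitol as an integrity probe. Papp = (dQ/dt)/(A×C0).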

[4] = Cmax in beagle dog at 5 mg/kg, po; format: ADME, organism-based, Canis lupus familiaris; design: dose 5 mg/kg, route oral; conditions: in vivo
Procedure, shortened: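 Male beagle dogs (n=3, 10.1-12.7 kg) in a one-way IV/PO crossover with one-week washout, fasted ~15 h pre-dose and 4 h post-dose. Dosing was 1 mg/kg IV bolus into the saphenous vein in DMA:propylene glycol:water (1:7:2), or 5 mg/kg gavage in 0.5% methylcellulose. Blood was sampled 0-96 h. Plasma was assayed by LC/MS/MS (LLOQ 1.00 ng/ml) with noncompartmental analysis; Cmax was observed directly.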

[5] = Drug metabolism in beagle dog hepatocytes assessed as […] at 25 uM after 3 hrs by HPLC analysis; format: ADME, cell-based, Canis lupus familiaris, Hepatocyte
[6] = Drug metabolism in rat hepatocytes assessed as 7-hydroxycoumarin formation at 25 uM after 3 hrs by HPLC analysis; format: ADME, cell-based, Hepatocyte
[7] = Protein binding in dog serum after 3 hrs by equilibrium dialysis; format: ADME, cell-free, Canis lupus familiaris; conditions: read-out: PB (converted)
Procedure, shortened: (§2)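 Equilibrium dialysis of serum spiked to final 12.8, 25.6 and 38.5 µM against 134 mM phosphate buffer, pH 7.4, through a 10,000 Da cutoff membrane. Cells rotated at 20 rpm, 37°C, 3 h. Percent unbound taken as buffer concentration divided by serum concentration.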

[8] = Drug metabolism in beagle dog hepatocytes assessed as 7-hydroxycoumarin formation at 25 uM after 3 hrs by HPLC analysis; format: ADME, cell-based, Canis lupus familiaris, Hepatocyte
[9] = Terminal half life in Sprague-Dawley rat at 1 mg/kg, iv; format: ADME, organism-based; design: dose 1 mg/kg, route intravenous; conditions: in vivo, read-out: beta t1/2 (converted)
Procedure, shortened: (§3)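 Male Sprague-Dawley rats (n=3 per route, 0.34–0.35 kg) with jugular cannulas, fasted about 18 h before and 4 h after dosing. IV dose of 1 mg/kg in 20% ethanol/saline; oral dose of 5 mg/kg by gavage in 0.5% methylcellulose. Plasma sampled 0–96 h and assayed by LC/MS/MS (LLOQ 1.00 ng/ml). Noncompartmental analysis.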

[10] = Drug metabolism in human cryopreserved hepatocytes assessed as […] at 25 uM after 3 hrs by HPLC analysis; format: ADME, cell-based, Hepatocyte
[11] = Oral bioavailability in beagle dog at 5 mg/kg; format: ADME, organism-based, Canis lupus familiaris; conditions: in vivo
Procedure, shortened: (§4)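 Male beagle dogs (n=3), one-way IV/PO crossover with a one-week washout, fasted about 15 h before and 4 h after dosing. IV dose of 1 mg/kg as a saphenous bolus in N,N-dimethylacetamide:propylene glycol:water (1:7:2); PO dose of 5 mg/kg by gavage in 0.5% methylcellulose. Plasma sampled 0–96 h and assayed by LC/MS/MS (LLOQ 1.00 ng/ml). Noncompartmental analysis; CL = dose/AUC(INF) after IV; F from dose-normalized AUC ratio.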

[12] = AUC (infinity) in chimpanzee at 1 mg/kg, po; format: ADME, organism-based, Pan troglodytes; design: dose 1 mg/kg, route oral, time infinity; conditions: plasma
Procedure, shortened: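 Two fasted male chimpanzees (58, 72 kg) received 1 mg/kg orally as a suspension in 0.5% methylcellulose/orange drink with 1% Tween 80 (1:1). Blood was sampled 0-96 h post-dose. Plasma was assayed by validated LC/MS/MS (LLOQ 1.00 ng/ml). Noncompartmental analysis gave AUC(INF) by the mixed log-linear trapezoidal method, with Cmax observed directly; values are mean (min, max).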

[13] = Drug metabolism in rat hepatocytes assessed as at 25 uM after 3 hrs by HPLC analysis
[14] = Protein binding in rat serum after 3 hrs by equilibrium dialysis; format: ADME, cell-free; conditions: read-out: PB (converted); procedure, shortened: as §2
[15] = Drug metabolism in cynomolgus monkey cryopreserved hepatocytes assessed as 7-hydroxycoumarin formation at 25 uM after 3 hrs by HPLC analysis; format: ADME, cell-based, Macaca fascicularis, Hepatocyte
[16] = Terminal half life in beagle dog at 1 mg/kg, iv; format: ADME, organism-based, Canis lupus familiaris; design: dose 1 mg/kg, route intravenous; conditions: in vivo, read-out: beta t1/2 (converted); procedure, shortened: as §4
[17] = Terminal half life in Sprague-Dawley rat at 5 mg/kg, po; format: ADME, organism-based; design: dose 5 mg/kg, route oral; conditions: in vivo, read-out: beta t1/2 (converted); procedure, shortened: as §3
Serum [18] = test: Metabolic stability in human serum after 3 hrs by equilibrium dialysis; format: ADME, cell-free; procedure, shortened: as §1
Liver microsome = test: Drug metabolism in human liver microsomes assessed as BMS-572273 metabolite formation at 100 uM after 1 hr in presence of NADPH and ketoconazole; format: ADME
[19] = Drug metabolism in mouse hepatocytes assessed as at 25 uM after 3 hrs by HPLC analysis
[20] = AUC (infinity) in Sprague-Dawley rat at 5 mg/kg, po; format: ADME, organism-based; design: time infinity, dose 5 mg/kg, route oral; conditions: plasma
Procedure, shortened: (§5)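 Male Sprague-Dawley rats (n=3 per route, 0.34-0.35 kg, cannulated), fasted ~18 h pre-dose and 4 h post-dose. Dosing was 1 mg/kg IV bolus in 20% ethanol/saline via the jugular cannula, or 5 mg/kg oral gavage in 0.5% aqueous methylcellulose. Jugular blood was sampled 0-96 h. Plasma was assayed by validated LC/MS/MS (LLOQ 1.00 ng/ml), and AUC(INF) was derived by noncompartmental mixed log-linear trapezoidal analysis.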

[21] = Drug metabolism in cynomolgus monkey cryopreserved hepatocytes assessed as […] at 25 uM after 3 hrs by HPLC analysis; format: ADME, cell-based, Macaca fascicularis, Hepatocyte
[22] = Terminal half life in beagle dog at 5 mg/kg, po; format: ADME, organism-based, Canis lupus familiaris; design: dose 5 mg/kg, route oral; conditions: in vivo, read-out: beta t1/2 (converted)
Procedure, shortened: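 Male beagles (n=3, 10.1-12.7 kg) in one-way crossover, one-week washout after IV leg; fasted ~15 h before and 4 h after dosing. Single gavage 5 mg/kg in 0.5% aqueous methylcellulose. Plasma sampled 0-96 h, parent measured by validated LC/MS/MS (1.00-1000 ng/ml). Noncompartmental analysis; Tmax taken from observed data.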

[23] = AUC (infinity) in Sprague-Dawley rat at 1 mg/kg, iv; format: ADME, organism-based; design: time infinity, dose 1 mg/kg, route intravenous; conditions: plasma; procedure, shortened: as §5
[24] = Tmax in chimpanzee at 1 mg/kg, po; format: ADME, organism-based, Pan troglodytes; design: dose 1 mg/kg, route oral; conditions: in vivo
Procedure, shortened: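 Two male chimpanzees (58 and 72 kg), fasted overnight, dosed orally at 1 mg/kg as a suspension in 0.5% aqueous methylcellulose/Tang orange juice with 1% Tween 80 (1:1). Plasma sampled 0-96 h, parent measured by validated LC/MS/MS. Tmax taken from observed data by noncompartmental analysis; reported as median (min, max).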

[25] = Drug metabolism in mouse hepatocytes assessed as 7-hydroxycoumarin formation at 25 uM after 3 hrs by HPLC analysis; format: ADME, cell-based, Hepatocyte

- Drug metabolism [1]: metabolite_detected
Structure (SMILES): COc1ccc(-c2c(C)nn3c(O)nc(C)nc23)c(C)n1

- Stability (Serum [2]): Stable
- Papp A→B [3]: 17 ×10⁻⁶ cm/s
- Cmax [4]: 1800 nM
- Drug metabolism [5]: metabolite_detected
- Drug metabolism [6]: metabolite_detected
- fraction unbound at 3 h [7]: 0.048
- Drug metabolism [8]: metabolite_detected
- half-life [9]: 13.5 h
- Drug metabolism [10]: metabolite_detected
- bioavailability [11]: 58.8%
- AUC(0-inf) [12]: 13.9 µM·h
- Drug metabolism [13]: metabolite_detected
- fraction unbound at 3 h [14]: 0.064
- Drug metabolism [15]: metabolite_detected
- half-life [16]: 43.9 h
- half-life [17]: 13.8 h
- Stability (Serum [18]): Stable
- Drug metabolism (Liver microsome): metabolite_not_detected
- Drug metabolism [19]: metabolite_detected
- AUC(0-inf) [20]: 5.82 µM·h
- Drug metabolism [21]: metabolite_detected
- half-life [22]: 46.7 h
- AUC(0-inf) [23]: 2.9 µM·h
- Tmax [24]: 2 h
- Drug metabolism [25]: metabolite_detected
Structure (SMILES): CC[C@@H](C)Nc1nc(C)nc2c(-c3ccc(OC)nc3C)c(C)nn12 [PEXACERFONT]
